Data set [1] concerns Plasma. Nature of the data set: Anticoagulant activity in human plasma assessed as time required for clot formation in presence of compound minus time required for clot formation in absence of compound at 0.33 mM at 37 degC. The data set is classed as functional. The method in brief: (§1)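 Pooled citrate plasma from four healthy donors. Thrombin reagent pre-incubated with aptamer at 0.33 mM for 5 min, then mixed with an equal volume of plasma. Clotting time (thrombin time, seconds) read at 37 °C on an automated coagulation analyser. Antithrombin effect taken as the extra clotting time over a water-added reference.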

For another data set, the target named is Prothrombin (Homo sapiens, UniProt P00734). Nature of the data set: Binding affinity to thrombin at 37 degC by isothermal titration calorimetry. The method, boiled down:
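ITC at 37 °C. One 0.2 µL pre-injection, discarded, then 19 × 2 µL injections. Heat of dilution from aptamer-into-buffer injections subtracted.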
(Isothermal titration calorimetry measures the heat released or taken up as one component is titrated into another.)

For data set [2], the system named is Plasma. In words: Anticoagulant activity in human plasma assessed as time required for clot formation at 0.33 mM at 37 degC. In kind it is functional. The method, boiled down: as §1
Data set [3] is described as follows: Thermodynamic stability in pH 7.0 buffer containing 100 mM Kcl, 10 mM sodium cacodylate. In kind it is physicochemical. The method in brief:
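UV melting at 295 nm over 5–95 °C at 0.2 °C/min. Samples annealed 5 min at 80 °C, then slowly cooled. Nine strand concentrations spanning 10^-5–10^-6 M, set from absorbance above 80 °C. Heating and cooling profiles recorded. Thermodynamic parameters from non-linear fitting of melting curves with a unimolecular transition model.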

Each structure is given as a SMILES string.

Take `Cc1cn([C@H]2C[C@H](OP(N)(=O)OC[C@@H]3C[C@@H](OP(N)(=O)OC[C@H]4O[C@@H](n5cnc6c(=O)[nH]c(N)nc65)C[C@@H]4OP(N)(=O)OC[C@H]4O[C@@H](n5cc(C)c(=O)[nH]c5=O)C[C@@H]4OP(N)(=O)OC[C@H]4O[C@@H](n5cnc6c(=O)[nH]c(N)nc65)C[C@@H]4OP(N)(=O)OC[C@H]4O[C@@H](n5cc(C)c(=O)[nH]c5=O)C[C@@H]4OP(N)(=O)OC[C@H]4O[C@@H](n5cnc6c(=O)[nH]c(N)nc65)C[C@@H]4OP(N)(=O)OC[C@H]4O[C@@H](n5cnc6c(=O)[nH]c(N)nc65)C[C@@H]4OP(N)(=O)OC[C@H]4O[C@@H](n5cc(C)c(=O)[nH]c5=O)C[C@@H]4OP(N)(=O)OC[C@H]4O[C@@H](n5cc(C)c(=O)[nH]c5=O)C[C@@H]4OP(N)(=O)OC[C@H]4O[C@@H](n5cnc6c(=O)[nH]c(N)nc65)C[C@@H]4OP(N)(=O)OC[C@H]4O[C@@H](n5cnc6c(=O)[nH]c(N)nc65)C[C@@H]4O)[C@H](n4cnc5c(=O)[nH]c(N)nc54)O3)[C@@H](COP(N)(=O)OC[C@@H](COP(N)(=O)O[C@H]3C[C@H](n4cnc5c(=O)[nH]c(N)nc54)O[C@@H]3COP(N)(=O)O[C@H]3C[C@H](n4cnc5c(=O)[nH]c(N)nc54)O[C@@H]3COC(=O)CCCC[C@@H]3SC[C@@H]4NC(=O)N[C@@H]43)O[C@H](CN3CCNCC3)n3ccc(=O)[nH]c3=O)O2)c(=O)[nH]c1=O` (stereo partly drawn): the Time in the data set with Plasma [1] is 2.3 s; in the data set on Plasma [2] it was 21.3 s. Besides, on Prothrombin, binding was put at a Kd of 1600 nM. Further, the Tm in data set [3] was found to be 45.4 °C.
As to `Cc1cn([C@H]2C[C@H](OP(N)(=O)OC[C@@H]3C[C@@H](OP(N)(=O)OC[C@H]4O[C@@H](n5cnc6c(=O)[nH]c(N)nc65)C[C@@H]4OP(N)(=O)OC[C@H]4O[C@@H](n5ccc(=O)[nH]c5=O)[C@H](O)[C@@H]4OP(N)(=O)OC[C@H]4O[C@@H](n5cnc6c(=O)[nH]c(N)nc65)C[C@@H]4OP(N)(=O)OC[C@H]4O[C@@H](n5cc(C)c(=O)[nH]c5=O)C[C@@H]4OP(N)(=O)OC[C@H]4O[C@@H](n5cnc6c(=O)[nH]c(N)nc65)C[C@@H]4OP(N)(=O)OC[C@H]4O[C@@H](n5cnc6c(=O)[nH]c(N)nc65)C[C@@H]4OP(N)(=O)OC[C@H]4O[C@@H](n5cc(C)c(=O)[nH]c5=O)C[C@@H]4OP(N)(=O)OC[C@H]4O[C@@H](n5cc(C)c(=O)[nH]c5=O)C[C@@H]4OP(N)(=O)OC[C@H]4O[C@@H](n5cnc6c(=O)[nH]c(N)nc65)C[C@@H]4OP(N)(=O)OC[C@H]4O[C@@H](n5cnc6c(=O)[nH]c(N)nc65)C[C@@H]4O)[C@H](n4cnc5c(=O)[nH]c(N)nc54)O3)[C@@H](COP(N)(=O)O[C@H]3C[C@H](n4cc(C)c(=O)[nH]c4=O)O[C@@H]3COP(N)(=O)O[C@H]3C[C@H](n4cnc5c(=O)[nH]c(N)nc54)O[C@@H]3COP(N)(=O)O[C@H]3C[C@H](n4cnc5c(=O)[nH]c(N)nc54)O[C@@H]3CO)O2)c(=O)[nH]c1=O` (stereo partly drawn), the dissociation constant Kd at Prothrombin came to 37 nM.
With `Cc1cn([C@H]2C[C@H](OP(N)(=O)OC[C@H]3O[C@@H](n4cnc5c(=O)[nH]c(N)nc54)C[C@@H]3OP(N)(=O)OC[C@H]3O[C@@H](n4cnc5c(=O)[nH]c(N)nc54)C[C@@H]3O)[C@@H](COP(N)(=O)O[C@H]3C[C@H](n4cc(C)c(=O)[nH]c4=O)O[C@@H]3COP(N)(=O)O[C@H]3C[C@H](n4cnc5c(=O)[nH]c(N)nc54)O[C@@H]3COP(N)(=O)O[C@H]3C[C@H](n4cnc5c(=O)[nH]c(N)nc54)O[C@@H]3COP(N)(=O)OC[C@@H](COP(N)(=O)OC[C@@H](COP(N)(=O)OC[C@@H](COP(N)(=O)O[C@H]3C[C@H](n4cnc5c(=O)[nH]c(N)nc54)O[C@@H]3COP(N)(=O)O[C@@H]3C[C@@H](COP(N)(=O)O[C@H]4C[C@H](n5cc(C)c(=O)[nH]c5=O)O[C@@H]4COP(N)(=O)O[C@H]4C[C@H](n5c(C)cc(=O)[nH]c5=O)O[C@@H]4COP(N)(=O)O[C@H]4C[C@H](n5cnc6c(=O)[nH]c(N)nc65)O[C@@H]4COP(N)(=O)O[C@H]4C[C@H](n5cnc6c(=O)[nH]c(N)nc65)O[C@@H]4COC(=O)CCCC[C@@H]4SC[C@@H]5NC(=O)N[C@@H]54)O[C@H]3n3cnc4c(=O)[nH]c(N)nc43)O[C@H](CO)n3ccc(=O)[nH]c3=O)O[C@H](CO)n3cnc4c(=O)[nH]c(N)nc43)O[C@H](CO)n3ccc(=O)[nH]c3=O)O2)c(=O)[nH]c1=O` (stereo partly drawn), the Time in the data set on Plasma [1] is 1.5 s; with Plasma [2], 20.5 s. The same compound came in with a Kd at Prothrombin of 1500 nM. Besides, the Tm in data set [3] was determined as 27 °C.
Consider `Cc1cn([C@H]2C[C@H](OP(N)(=O)OC[C@@H]3C[C@@H](OP(N)(=O)OC[C@H]4O[C@@H](n5cnc6c(=O)[nH]c(N)nc65)C[C@@H]4OP(N)(=O)OC[C@H]4O[C@@H](n5ccc(=O)[nH]c5=O)[C@H](O)[C@@H]4OP(N)(=O)OC[C@H]4O[C@@H](n5cnc6c(=O)[nH]c(N)nc65)[C@H](O)[C@@H]4OP(N)(=O)OC[C@H]4O[C@@H](n5ccc(=O)[nH]c5=O)[C@H](O)[C@@H]4OP(N)(=O)OC[C@H]4O[C@@H](n5cnc6c(=O)[nH]c(N)nc65)C[C@@H]4OP(N)(=O)OC[C@H]4O[C@@H](n5cnc6c(=O)[nH]c(N)nc65)C[C@@H]4OP(N)(=O)OC[C@H]4O[C@@H](n5ccc(=O)[nH]c5=O)[C@H](O)[C@@H]4OP(N)(=O)OC[C@H]4O[C@@H](n5cc(C)c(=O)[nH]c5=O)C[C@@H]4OP(N)(=O)OC[C@H]4O[C@@H](n5cnc6c(=O)[nH]c(N)nc65)C[C@@H]4OP(N)(=O)OC[C@H]4O[C@@H](n5cnc6c(=O)[nH]c(N)nc65)C[C@@H]4O)[C@H](n4cnc5c(=O)[nH]c(N)nc54)O3)[C@@H](COP(N)(=O)O[C@H]3[C@@H](O)[C@H](n4ccc(=O)[nH]c4=O)O[C@@H]3COP(N)(=O)O[C@H]3C[C@H](n4cnc5c(=O)[nH]c(N)nc54)O[C@@H]3COP(N)(=O)O[C@H]3C[C@H](n4cnc5c(=O)[nH]c(N)nc54)O[C@@H]3COC(=O)CCCC[C@@H]3SC[C@@H]4NC(=O)N[C@@H]43)O2)c(=O)[nH]c1=O` (stereo partly drawn), for which the results for the Time in the data set on Plasma [1] and in the data set on Plasma [2] were 0 s and 19 s, respectively. For the same compound, the Tm in data set [3] turned out to be 29.7 °C.
On the same counts, the results for `Cc1cn([C@H]2C[C@H](OP(N)(=O)OC[C@@H]3C[C@@H](OP(N)(=O)OC[C@H]4O[C@@H](n5cnc6c(=O)[nH]c(N)nc65)C[C@@H]4OP(N)(=O)OC[C@H](COP(N)(=O)OC[C@H]4O[C@@H](n5cnc6c(=O)[nH]c(N)nc65)C[C@@H]4OP(N)(=O)OC[C@H]4O[C@@H](n5cc(C)c(=O)[nH]c5=O)C[C@@H]4OP(N)(=O)OC[C@H]4O[C@@H](n5cnc6c(=O)[nH]c(N)nc65)C[C@@H]4OP(N)(=O)OC[C@H]4O[C@@H](n5cnc6c(=O)[nH]c(N)nc65)C[C@@H]4OP(N)(=O)OC[C@H](COP(N)(=O)OC[C@H]4O[C@@H](n5cc(C)c(=O)[nH]c5=O)C[C@@H]4OP(N)(=O)OC[C@H]4O[C@@H](n5cnc6c(=O)[nH]c(N)nc65)C[C@@H]4OP(N)(=O)OC[C@H]4O[C@@H](n5cnc6c(=O)[nH]c(N)nc65)C[C@@H]4O)O[C@H](CO)n4ccc(=O)[nH]c4=O)O[C@H](CO)n4ccc(=O)[nH]c4=O)[C@H](n4cnc5c(=O)[nH]c(N)nc54)O3)[C@@H](COP(N)(=O)OC[C@@H](COP(N)(=O)O[C@H]3C[C@H](n4cnc5c(=O)[nH]c(N)nc54)O[C@@H]3COP(N)(=O)O[C@H]3C[C@H](n4cnc5c(=O)[nH]c(N)nc54)O[C@@H]3COC(=O)CCCC[C@@H]3SC[C@@H]4NC(=O)N[C@@H]43)O[C@H](CO)n3ccc(=O)[nH]c3=O)O2)c(=O)[nH]c1=O` (stereo partly drawn) are 0.5 s, 19.5 s and 51 °C.
The corresponding values for `Cc1cn([C@H]2C[C@H](OP(N)(=O)OC[C@@H]3C[C@@H](OP(N)(=O)OC[C@H]4O[C@@H](n5cnc6c(=O)[nH]c(N)nc65)C[C@@H]4OP(N)(=O)OC[C@H]4O[C@@H](n5cc(C)c(=O)[nH]c5=O)C[C@@H]4OP(N)(=O)OC[C@H]4O[C@@H](n5cnc6c(=O)[nH]c(N)nc65)C[C@@H]4OP(N)(=O)OC[C@H]4O[C@@H](n5cc(C)c(=O)[nH]c5=O)C[C@@H]4OP(N)(=O)OC[C@H]4O[C@@H](n5cnc6c(=O)[nH]c(N)nc65)C[C@@H]4OP(N)(=O)OC[C@H]4O[C@@H](n5cnc6c(=O)[nH]c(N)nc65)C[C@@H]4OP(N)(=O)OC[C@H](COP(N)(=O)OC[C@H]4O[C@@H](n5cc(C)c(=O)[nH]c5=O)C[C@@H]4OP(N)(=O)OC[C@H]4O[C@@H](n5cnc6c(=O)[nH]c(N)nc65)C[C@@H]4OP(N)(=O)OC[C@H]4O[C@@H](n5cnc6c(=O)[nH]c(N)nc65)C[C@@H]4O)O[C@H](CO)n4ccc(=O)[nH]c4=O)[C@H](n4cnc5c(=O)[nH]c(N)nc54)O3)[C@@H](COP(N)(=O)OC[C@@H](COP(N)(=O)O[C@H]3C[C@H](n4cnc5c(=O)[nH]c(N)nc54)O[C@@H]3COP(N)(=O)O[C@H]3C[C@H](n4cnc5c(=O)[nH]c(N)nc54)O[C@@H]3COC(=O)CCCC[C@@H]3SC[C@@H]4NC(=O)N[C@@H]43)O[C@H](CO)n3ccc(=O)[nH]c3=O)O2)c(=O)[nH]c1=O` (stereo partly drawn) are 0.4 s, 19.4 s and 47.4 °C.

Usually Kd stands for a measure of binding affinity in units of concentration. Read a high Kd as a looser complex.

Values taken from ChEMBL document CHEMBL1811902, “Thermodynamic and biological evaluation of a thrombin binding aptamer modified with several unlocked nucleic acid (UNA) monomers and a 2'-C-piperazino-UNA monomer” (Bioorg Med Chem, 2011).
